The results in this text go back to ChEMBL document CHEMBL4665847, “Understanding the Metabolism of Proteolysis Targeting Chimeras (PROTACs): The Next Step toward Pharmaceutical Applications” (J Med Chem, 2020).

Data set [1] can be described thus: Metabolic stability in cryopreserved human hepatocytes assessed as O-dealkylation at 1 uM incubated for 4 hrs. Type of data set: ADME, cell-based, Hepatocyte.
Data set [2] in a line: Metabolic stability in cryopreserved human hepatocytes assessed as aliphatic hydroxylation at 1 uM incubated for 4 hrs. Type of data set: ADME, cell-based, Hepatocyte.
A short description of data set [3]: Metabolic stability in cryopreserved human hepatocytes assessed as glucuronidation at 1 uM incubated for 4 hrs. The format is ADME, cell-based, Hepatocyte.
Data set [4] can be described thus: Stability of compound in DMSO at 10 uM incubated for 12 hrs by LC-MS analysis. Type of data set: physicochemical. Put shortly: (§1)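 Nonenzymatic stability: 10 mM DMSO stock diluted to 10 μM in PBS, PBS/ACN (1:1), or DMSO; PBS/ACN-DMSO variant dried under nitrogen at 40 °C and redissolved in DMSO. Solutions kept in LC autosampler at 37 °C for 12 h; LC-MS injections at 0, 3, 6 and 12 h tracking remaining parent.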

Data set [5] can be described thus: Stability of compound in PBS/ACN-DMSO assessed as compound degradation at 10 uM measured after 3 hrs by LC-MS analysis. The format is physicochemical. The note with it: read-out: Drug degradation. Put shortly:
as §1

Data set [6] can be described thus: Stability of the compound in PBS at pH 7.4 assessed as compound degradation at 10 uM incubated for 12 hrs by LC-MS analysis. The note with it: buffer, pH 7.4, 12 h. The format is physicochemical. The gist of the method: as §1
The nature of data set [7]: Stability of the compound in PBS/ACN assessed as compound degradation at 10 uM measured after 3 hrs by LC-MS analysis. Type of data set: physicochemical. The note with it: buffer. The gist of the method:
as §1

Data set [8] is described as follows: Metabolic stability in cryopreserved human hepatocytes assessed as amide hydrolysis at 1 uM incubated for 4 hrs. The format is ADME, cell-based, Hepatocyte.
Data set [9] can be described thus: Metabolic stability in cryopreserved human hepatocytes assessed as N-dealkylation at 1 uM incubated for 4 hrs. Type of data set: ADME, cell-based, Hepatocyte.
Data set [10] addresses T1, Aldehyde oxidase (Homo sapiens, UniProt Q06278).
T1 sequence (Q06278 whole entry): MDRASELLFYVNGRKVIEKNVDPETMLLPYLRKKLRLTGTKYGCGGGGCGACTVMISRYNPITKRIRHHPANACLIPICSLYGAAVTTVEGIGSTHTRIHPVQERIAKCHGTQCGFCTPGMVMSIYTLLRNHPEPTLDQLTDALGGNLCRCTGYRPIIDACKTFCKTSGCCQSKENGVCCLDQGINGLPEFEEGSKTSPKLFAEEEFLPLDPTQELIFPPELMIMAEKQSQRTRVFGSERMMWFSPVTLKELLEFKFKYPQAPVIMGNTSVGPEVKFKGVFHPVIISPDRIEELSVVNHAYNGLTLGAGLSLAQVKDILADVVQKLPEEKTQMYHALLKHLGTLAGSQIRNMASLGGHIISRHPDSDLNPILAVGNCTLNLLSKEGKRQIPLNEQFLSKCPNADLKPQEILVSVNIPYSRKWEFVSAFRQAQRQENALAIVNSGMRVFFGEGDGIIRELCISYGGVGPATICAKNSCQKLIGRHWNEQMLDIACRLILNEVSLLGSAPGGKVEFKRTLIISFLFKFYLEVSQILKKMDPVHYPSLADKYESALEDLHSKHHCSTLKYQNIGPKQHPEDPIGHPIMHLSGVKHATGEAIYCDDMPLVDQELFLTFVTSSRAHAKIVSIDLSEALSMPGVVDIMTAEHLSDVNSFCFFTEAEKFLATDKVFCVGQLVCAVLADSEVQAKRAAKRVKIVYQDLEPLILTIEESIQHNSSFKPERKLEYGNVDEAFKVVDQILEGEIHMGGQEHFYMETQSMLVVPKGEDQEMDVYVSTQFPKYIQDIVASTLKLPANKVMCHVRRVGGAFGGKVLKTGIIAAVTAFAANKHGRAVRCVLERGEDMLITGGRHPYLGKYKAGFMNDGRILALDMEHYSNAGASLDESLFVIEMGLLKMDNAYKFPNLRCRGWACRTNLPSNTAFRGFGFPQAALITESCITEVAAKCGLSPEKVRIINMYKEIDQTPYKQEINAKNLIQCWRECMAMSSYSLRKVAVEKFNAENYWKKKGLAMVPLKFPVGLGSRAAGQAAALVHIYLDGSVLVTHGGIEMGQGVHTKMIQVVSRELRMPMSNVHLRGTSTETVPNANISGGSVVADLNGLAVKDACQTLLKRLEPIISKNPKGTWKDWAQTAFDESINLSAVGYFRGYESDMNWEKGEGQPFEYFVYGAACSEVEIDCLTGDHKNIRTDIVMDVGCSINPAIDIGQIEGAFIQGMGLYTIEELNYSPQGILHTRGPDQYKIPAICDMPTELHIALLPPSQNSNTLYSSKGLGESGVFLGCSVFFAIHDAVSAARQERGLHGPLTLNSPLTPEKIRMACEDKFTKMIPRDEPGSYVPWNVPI
The data set can be described thus: Metabolic stability in human liver cytosol assessed as AOX1 mediated drug metabolism by measuring amide hydrolysis at 1 uM incubated up to 90 mins in presence of hydralazine by LC-MS/MS analysis. The note with it: 1.5 h. The format is ADME, subcellular.

For data set [11], the target named is T1, Aldehyde oxidase. The data set can be described thus: Metabolic stability in human liver cytosol assessed as AOX1 mediated drug metabolism by measuring hydroxylation at 1 uM incubated up to 90 mins in absence of hydralazine by LC-MS/MS analysis. The format is ADME, subcellular. The note with it: 1.5 h.
A short description of data set [12]: Metabolic stability in cryopreserved human hepatocytes assessed as aromatic hydroxylation at 1 uM incubated for 4 hrs. The format is ADME, cell-based, Hepatocyte.
Data set [13] in a line: Metabolic stability in cryopreserved human hepatocytes assessed as aliphatic carbonylation at 1 uM incubated for 4 hrs. Type of data set: ADME, cell-based, Hepatocyte.
Data set [14] in a line: Metabolic stability in cryopreserved human hepatocytes assessed as dehydrogenation at 1 uM incubated for 4 hrs. Type of data set: ADME, cell-based, Hepatocyte.

In the case of `Oc1c(-c2csc(N3CCOCC3)n2)ccc(F)c1F`, the Drug metabolism result in data set [1], in data set [2] and in [3] was “Metabolite_Detected” throughout.
`Cc1sc2c(c1C)C(c1ccc(Cl)cc1)=N[C@@H](CC(=O)NCCCCNC(=O)COc1cccc3c1C(=O)N(C1CCC(=O)NC1=O)C3=O)c1nnc(C)n1-2` (some centres not stated): the Stabilty result is given as “Stable” in [4], “Unstable” in data set [6] and “Unstable” in data set [7]. Besides, in data set [5], the degraded at 3 h, 10 µM came to 10%.
As to `O=C(COc1cccc2c1C(=O)N(C1CCC(=O)NC1=O)C2=O)NCCOCCOCCNC(=O)COc1c(-c2csc(N3CCOCC3)n2)ccc(F)c1F` (configuration not stated), the Drug metabolism entry in data set [1], in data set [8] and in data set [2] was “Metabolite_Detected” each time.
Regarding `O=C(COc1cccc2c1C(=O)N(C1CCC(=O)NC1=O)C2=O)NCCCCCCCCNC(=O)COc1c(-c2csc(N3CCOCC3)n2)ccc(F)c1F` (configuration not stated), the Drug metabolism result in data set [1], in [8] and in data set [9] was “Metabolite_Detected” in each case.
`Cc1ncsc1-c1ccc([C@H](C)NC(=O)[C@@H]2C[C@@H](O)CN2C(=O)[C@@H](NC(=O)CCCCNC(=O)COc2c(-c3csc(N4CCOCC4)n3)ccc(F)c2F)C(C)(C)C)cc1`: the Drug metabolism result in data set [10] and in data set [11] was “Metabolite_Detected” throughout.
As to `Cc1ncsc1-c1ccc([C@H](C)NC(=O)[C@@H]2C[C@@H](O)CN2C(=O)[C@@H](N)C(C)(C)C)cc1`, the Drug metabolism result in data set [9], in data set [2], in [12] and in data set [13] was “Metabolite_Detected” each time.
Turning to `Cc1sc2c(c1C)C(c1ccc(Cl)cc1)=N[C@@H](CC(=O)NCCCCCCCCNc1cccc3c1C(=O)N(C1CCC(=O)NC1=O)C3=O)c1nnc(C)n1-2` (some centres not stated), the Drug metabolism result in [14], in [9] and in [2] was “Metabolite_Detected” in each case.
In the case of `O=C(COc1c(-c2csc(N3CCOCC3)n2)ccc(F)c1F)NCCCCCCCCNc1cccc2c1C(=O)N(C1CCC(=O)NC1=O)C2=O` (configuration not stated), the Drug metabolism entry in data set [1], in data set [8], in data set [9] and in [2] was “Metabolite_Detected” throughout.
As to `Cc1ncsc1-c1ccc([C@H](C)NC(=O)[C@@H]2C[C@@H](O)CN2C(=O)[C@@H](NC(=O)CCCCN(C)C(=O)COc2c(-c3csc(N4CCOCC4)n3)ccc(F)c2F)C(C)(C)C)cc1`, the Drug metabolism result in data set [10] and in data set [11] was “Metabolite_Detected” each time.
`O=C(COc1c(-c2csc(N3CCOCC3)n2)ccc(F)c1F)NCCOCCOCCNc1cccc2c1C(=O)N(C1CCC(=O)NC1=O)C2=O` (configuration not stated): the Drug metabolism entry in data set [1], in data set [8] and in [9] was “Metabolite_Detected” throughout.
In the case of `Cc1sc2c(c1C)C(c1ccc(Cl)cc1)=N[C@@H](CC(=O)O)c1nnc(C)n1-2`, the Drug metabolism result in [2] is “Metabolite_Detected”.
Turning to `Cc1ncsc1-c1ccc([C@H](C)NC(=O)[C@@H]2C[C@@H](O)CN2C(=O)[C@@H](NC(=O)COCCOCCNC(=O)COc2c(-c3csc(N4CCOCC4)n3)ccc(F)c2F)C(C)(C)C)cc1`, the Drug metabolism result in data set [1], in data set [8], in data set [14] and in [3] was “Metabolite_Detected” each time.
For the compound `Nc1cccc2c1C(=O)N(C1CCC(=O)NC1=O)C2=O` (configuration not stated) [POMALIDOMIDE], in data set [8], the Drug metabolism result was “Metabolite_Detected”.
